Screening data deposited in PubChem by several laboratories.
T cell modulator = modulates CD8 T cell binding to vesicles | 2C CD8+ T cell-vesicle binding, flow cytometry; active compounds read low | response (vesicle binding), % at 7 µM | 330,000 compounds, 0.068% hits | AID 2052;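 active means response, share of CD8 T cells binding vesicles, and their 90th percentile fluorescence all below set limits, cut at about 80% in these data, passing the limit was not always enough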;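 further: values below 100% mean blocked vesicle binding to the CD8+ T cells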
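Read-out – percent CD8+ FL2 mean versus row control · System – murine 2C transgenic CD8+ T lymphocytes · Times – 1.5 h cell–vesicle binding at 37 °C, then 20 min icy labelling · Control set – naked vesicles low, QL9 vesicles with vehicle high · Detection – cytometric PE anti-B7-1 and Alexa647 anti-CD8 signals after 1% paraformaldehyde fixation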
ALR H2O2 inh = inhibitors of human sulfhydryl oxidase ALR | AID 485317 | purified ALR, DTT oxidation, H2O2 HRP-luminol luminescence | P55789 | 290,000 compounds, 3.8% hits | inhibition, % (test concentration not listed);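 active means mean replicate inhibition above about 79%, with every replicate also reaching it, limit read from the data; inconclusive means only one of the two criteria met; inactive means mean below limit and not every replicate reaching it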
Target sequence (P55789 whole entry, looked up): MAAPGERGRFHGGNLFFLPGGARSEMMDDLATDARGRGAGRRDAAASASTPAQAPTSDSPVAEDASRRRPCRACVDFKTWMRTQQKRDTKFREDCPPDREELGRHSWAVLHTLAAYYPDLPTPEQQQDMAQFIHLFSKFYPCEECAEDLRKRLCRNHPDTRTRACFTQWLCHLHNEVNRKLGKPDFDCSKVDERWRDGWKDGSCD
Glyco luc inh = N-linked glycosylation inhibition | D54 ERlucT glycosylation luciferase reporter, 24 h; percent of 100 nM tunicamycin response | reporter increase, % at 12.5 µM | 360,000 compounds, 0.23% hits | AID 588692;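 active means mean luciferase reporter signal, scaled so untreated is 0 and the glycosylation-blocking control 100, at or above a set limit in every replicate; inconclusive means mean reaches the limit but not every replicate does; inactive means mean below the limit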;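 further: luciferase carries N-glycosylation sites so blocking glycosylation raises the light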
Hits are given with their value; i = inactive; ? = inconclusive; nt = not tested or not shown. Many of the other results were omitted from the sample, so hits are more common in it than they were.

SMILES | T cell modulator | ALR H2O2 inh | Glyco luc inh
COc1ccc(C(C)(C)C)cc1NC(=O)c1cccc(S(=O)(=O)N2CCN(C(C)=O)CC2)c1 | i | i | i
CCN(C(=O)CN1CCN(c2cccc(Cl)c2)CC1)c1c(N)n(Cc2ccccc2)c(=O)[nH]c1=O | i | 92 | i
O=C(NCCCn1ccnc1)C(=O)NCC(c1ccco1)N1CCN(c2ccccc2)CC1 (stereo not drawn) | i | 99.1 | i
CCN1CCN(S(=O)(=O)c2ccc(Cl)c(C(=O)NCCc3ccccc3)c2)CC1 | i | i | i
COCc1n[nH]c(=S)n1-c1ccccc1 | i | i | i
Cn1c(N)c(C(=O)NCc2ccccc2)sc1=S | i | 81 | i
COc1cccc(NC(=O)CSc2nnc(COc3ccc4c(c3)CCCC4)o2)c1 | i | i | i
O=C1c2cccc3cccc(c23)C(=O)N1CCCc1n[nH]c(=S)n1-c1ccccc1 | i | 91.9 | i
O=C(NCCCCl)C1CC(=O)N(CCc2ccc(F)cc2)C1 (stereo not drawn) | i | nt | i
CCCN(CCC)CCCNC(=O)CN1C(=O)CSc2ccc(S(=O)(=O)N3CCOCC3)cc21 | i | i | i
Cc1ccc2cc3c(NC(=O)C4CCCO4)nn(CC(C)C)c3nc2c1 (stereo not drawn) | i | i | i
CC(=O)c1ccc(N2CC(C)(C)C2=O)cc1 | i | i | i
CCN(C(=O)CSc1ccc2c(c1)OCCO2)C1CCS(=O)(=O)C1 (stereo not drawn) | i | 91.6 | i
CC(C)n1c(/C=C/[C@H](O)C[C@H](O)CC(=O)O)c(-c2ccc(F)cc2)c2ccccc21 | i | 99 | 104
CC(C)(C)NC(=O)CON=C1c2ccccc2-c2ccccc21 | i | i | i
O=C(O)C1OCC2(CO1)COC(C(=O)O)OC2 (stereo not drawn) | nt | nt | i
Cc1cc(C)nc(NS(=O)(=O)c2ccc(NC(=O)c3ccc(O)cc3O)cc2)n1 | i | 99 | i
C[C@H](CO)N1C[C@H](C)[C@@H](CN(C)Cc2cccc(C(=O)O)c2)OCc2cnnn2CCCC1=O | nt | nt | i
COc1ccc(S(=O)(=O)N(Cc2ccco2)Cc2cc3ccccc3[nH]c2=O)cc1 | i | i | i
COc1ccc(C(=O)c2ccc(N3CCN(C(=O)c4ccc(F)cc4)CC3)c(F)c2)cc1Br | i | i | i
COc1ccc(/C=N/N=C(\N)c2nonc2N)cc1OC | i | i | i
CC(C)(C)c1nn(-c2ccccc2)c2[nH]c(=O)c(CNc3ccc4c(c3)OCCO4)cc12 | i | i | i
Oc1ccc(/C=N/Nc2cc(N3CCOCC3)nc(N3CCOCC3)n2)cc1O | i | 99 | i
CCOC(=O)CSc1nc2cc(C(=O)OC)ccc2c(=O)n1CCN1CCOCC1 | i | nt | i
CC(=O)Nc1ccc(-c2ccnc3c2CC(C)(C(=O)NCCC(F)(F)F)O3)cc1 (stereo not drawn) | nt | nt | i
SMILES | T cell modulator | ALR H2O2 inh | Glyco luc inh
CCOC(=O)C1=C(C)NC2=C(C(=O)CC(C)(C)C2)C1c1ccc(N(C)C)cc1 (stereo not drawn) | i | i | i
Cc1nc(N/N=C/c2cccc(F)c2)cc(N2CCOCC2)n1 | i | i | i
CCn1c(SCC(=O)OC(C)C)nnc1-c1ccccc1OC | i | i | i
COC(=O)c1ccc(C2c3[nH]c4ccccc4c3C[C@H]3C(=O)N(C)CC(=O)N23)cc1 (stereo partly drawn) | i | i | i
O=C(Nc1nnc([C@H]2C[C@H](O)[C@@H](CO)O2)s1)Nc1ccccc1Oc1ccccc1 | nt | nt | i
O=C(CCc1ccccc1)NNC(=S)NC(=O)c1ccc(Cl)cc1 | i | 99 | nt
CN(C(=O)CCN1C(=O)c2ccccc2C1=O)c1ccccc1 | i | i | i
C=CCCC(=O)N1C[C@@H](CO)[C@@H](NC)C[C@H]1c1ccccc1Br | nt | nt | i
O=S(=O)(c1ccccc1)N1CCN(Cc2ccccc2)c2ccccc21 | nt | nt | i
O=C1c2ccccc2C(Nc2ccc3c(c2)OCO3)N1Cc1ccc2c(c1)OCO2 (stereo not drawn) | i | i | i
Cc1cc(=O)n(C(C)Cc2ccccc2)n1C(C)Cc1ccccc1 (stereo not drawn) | nt | nt | i
Cc1ccc(S(=O)(=O)Nc2ccc3cn[nH]c3c2)cc1C | i | i | i
O=C(CN1C(=O)/C(=C2/SC(=S)N(CCS(=O)(=O)O)C2=O)c2ccccc21)Nc1cccc(Br)c1 | i | i | i
CCCCN1C(=O)C2Cc3c([nH]c4ccccc34)CN2C1=S (stereo not drawn) | i | 89 | i
COc1cc(/C=N/NC(=O)c2nnn(-c3nonc3N)c2C(C)C)ccc1OCc1ccccc1 | i | i | i
Cc1ccc(C)c(N2CCN(C(=O)c3cc4ccccc4oc3=O)CC2)c1 | i | i | i
COc1ccc(C(=O)NC(=S)NNC(=O)COc2ccccc2)cc1 | i | 98 | i
COc1cc(/C=C2\SC(=Nc3ccccc3OC)NC2=O)ccc1O | i | 99 | i
CCc1ccccc1NC(=O)CN1CCN(C(=O)CCC(=O)N2CCC(c3ccccc3)=N2)CC1 | i | i | i
COc1ccc(/C=N\N=C2/SC(CC(=O)O)C(=O)N2c2ccc(O)cc2)cc1OC (stereo not drawn) | i | i | i
COc1ccc(NC(=O)N(C)C[C@H]2Oc3ccc(NC(=O)CCN4CCOCC4)cc3C(=O)N([C@H](C)CO)C[C@@H]2C)cc1 | i | i | i
O=c1[nH]c(/C=C\c2cccc(Cl)c2)nc(O)c1[N+](=O)[O-] | i | 98 | i
N#CCC(=O)Nc1ccc(C(=O)OCC(=O)N2CCCC2=O)cc1 | i | 99 | i
COc1ccc(-c2n[nH]c(=S)n2Cc2ccco2)cc1 | i | 97 | i
COc1cc(OC)c(OC)cc1CNc1nnnn1C | i | nt | i
SMILES | T cell modulator | ALR H2O2 inh | Glyco luc inh
COc1cc(/C=N/NS(=O)(=O)c2ccc(Br)cc2)ccc1O | i | 99 | i
Cc1cccc(C)c1N=Nc1c(C)cc(O)cc1C | i | 92 | i
COc1cc(OC)c2cc(C(=O)N[C@@H](Cc3ccccc3)C(=O)O)n(C)c2c1 | i | i | i
Cc1nn(C)cc1/C=N/O | i | i | i
Nc1nc(-c2ccc3c(c2)CCCC3)cs1 | i | 99 | i
COc1ccc(OC)c(NC(=O)CN(c2ccc(C)cc2)S(=O)(=O)c2c(C)noc2C)c1 | i | i | i
COc1ccc(OCc2n[nH]c(=S)n2Cc2ccco2)cc1 | i | i | i
Oc1ccccc1-c1n[nH]c(=S)n1Cc1ccco1 | i | 91 | i
Nc1ccc(CCc2ccc(N)cc2)cc1 | i | 85.4 | i
NS(=O)(=O)c1ccc(CNC(=O)c2cc(-c3cccnc3)nc3ccc(Br)cc23)cc1 | i | i | nt
COc1ccccc1/C=C/C(=O)NCC(=O)N/N=C/c1ccc2c(c1)OCO2 | i | 88.3 | i
CCOC(=O)C1(C)CCN1C(=O)CSc1ccccc1 (stereo not drawn) | nt | nt | i
O=c1ccc(-c2n[nH]c(=S)n2-c2ccc(F)c(Cl)c2)n[nH]1 | i | 85.9 | i
COc1ccc(NC(=O)C2Cc3c(-c4ccccc4Oc4ccccc4)ccnc3O2)cc1OC (stereo not drawn) | nt | nt | i
CCOC1=C2[C@H](c3ccccc3F)N(S(=O)(=O)c3ccc(C)cc3)C[C@H]2n2c(=O)n(-c3ccccc3)c(=O)n2C1 | nt | nt | i
CCSC1=C(C#N)C(c2ccc3c(c2)OCO3)C2=C(CCCC2=O)N1 (stereo not drawn) | i | i | i
Cc1ccccc1-c1noc(CNC(=O)c2ccco2)n1 | i | i | i
CCn1c(SCC(=O)c2ccc(C)cc2)nnc1-c1ccoc1C | i | i | i
CC(=O)c1c(NCc2ccccc2)nc(=O)n(-c2ccccc2)c1C | i | i | i
COc1ccc2nc(N3C(=O)CNC3=S)sc2c1 | i | nt | i
CC(C)CN=c1cc(-c2ccccc2)oc2ccc(Cl)cc12 | i | nt | i
CC(C)C1C(=O)N(Cc2cn(CC3CCCCC3)nn2)CCS(=O)(=O)N1Cc1ccc(-c2ccncc2)cc1 (stereo not drawn) | nt | nt | i
N#Cc1c2n(c3c(=S)nc[nH]c13)CCCCC2 | i | 93 | i
